T cruzi repl: inhibitors of intracellular T. cruzi growth, primary screen, luminescence, NIH3T3 host cells. inhibition, % (test concentration not listed). T. cruzi beta-gal in NIH3T3, 90 h. AID 1885, 2009. hit rate 1.4% among 300,000;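 active = mean inhibition across valid replicates above about 55%, limit read from the data; inconclusive = mean below that limit but half or more replicates reach it; inactive = mean below it, under half of replicates reach it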;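 also: signal also drops with host cell toxicity which is not excluded here; higher percent means less beta-gal luminescence so fewer parasites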
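Test system: β-gal T. cruzi (Tulahuen C4) inside NIH/3T3 cells / Quantity: 5,000 cells/well / Measured by: luminescence from GalScreen with 0.05% NP40, read after 60 min / Medium: DMEM plus 2% FBS / Measure: parasite load inhibition, % / Reagent: Tulahuen C4 trypomastigotes, 5000/well / Schedule: co-culture of at least 90 h after 3 h attachment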
Calb FLC: C. albicans growth inhibition with fluconazole, primary screen, CaCi-2 strain, Alamar Blue fluorescence; AID 1979, 2009; hit rate 0.57% among 300,000; C. albicans CaCi-2 + fluconazole, 48 h; growth inhibition, % (concentration not given with the values);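 active = growth inhibition above about 58% in most replicates, limit read from the data, passing the limit was not always enough; inconclusive = exactly half the replicates above a set limit; inactive = most replicates below a set limit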;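 also: all wells also contain fluconazole at 8 µg/ml as a sub-toxic cotreatment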
HSF-1 act: HSF-1 activators, primary screen, NIH3T3-HGL cells, MG132 stress, luminescence, single point; NIH3T3-HGL HSF-1 luciferase reporter, 8 h; 100% = twice DMSO control signal; activation, % at 9 µM; hit rate 1.7% among 300,000; AID 504408, 2011;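 active = mean replicate activation of at least 50% with a set share of replicates each reaching 50%; inconclusive = only one of those two conditions met; inactive = mean below 50% and too few replicates reaching it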
HSF1 inh: HSF1 inhibitors in luciferase reporter cells, primary screen, cell-based, NIH3T3, luminescence. NIH3T3-HGL HSE-luciferase, MG132-induced, luminescence 8 h; active compounds read low. activity change, negative = inhibition, % at 7.5 µM (by protocol). hit rate 0.77% among 300,000. AID 2098, 2009;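 active = more than half of replicate wells show activity change below -50%, luminescence cut by over half; inconclusive = some wells, but at most half, below -50%; inactive = no replicate well below -50%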;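 also: luciferase reports HSF-1 transcriptional activity via heat shock element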
HIF activator: HIF pathway transcriptional activators, primary screen, cell-based, U2OS HRE-luciferase, luminescence; U2OS HRE-luciferase reporter; normalized: DMSO 0%, desferrioxamine 100%; activation, % at 7.5 µM (by protocol); hit rate 0.32% among 300,000; AID 1910, 2009;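 active = mean activation of at least 10% of the iron chelator positive control signal, with at least half of replicates also reaching 10%; inconclusive = mean and replicate majority disagree about reaching 10%; inactive = mean and most replicates under 10%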
Hits are given with their value; n = inactive; u = inconclusive; x = not tested or not shown; ! = a repeat was not active. In the library only some 4.4% were active in any assay of this set; here they are far more common.

SMILES	T cruzi repl	Calb FLC	HSF-1 act	HSF1 inh	HIF activator
CC1N(C)c2cc(NC(=O)c3cccs3)c(P(=O)(Nc3ccc([N+](=O)[O-])cc3)N3CCOCC3)cc2C1(C)C (stereo unspecified)	64	n	n	n	n
COc1ccc(OC)c(NC(=O)c2cccc(Cn3cc(Br)c([N+](=O)[O-])n3)c2)c1	64	n	n	n	n
Cn1cccc1C(=O)C(=O)Nc1ccc(F)c(F)c1	n	n	62.7	n	n
Cc1cccc2cc(CN(Cc3cccs3)C(=S)NCC3CCCO3)c(=O)[nH]c12 (stereo unspecified)	n	n	n	n	n
Cc1ccc(-n2nc3c(=O)n(C(C)C(=O)NCc4ccccc4Cl)nc(C)c3c2C)cc1 (stereo unspecified)	n	n	69	n	n
COc1ccc(OS(=O)(=O)c2c(C)noc2C)cc1	n	n	n	n	n
CCN(CC)c1ccc2c(Cl)c(Br)c(=O)oc2c1	59	n	326	n	14
CC(C)c1ccc2c(c1)[C@H]1OCC[C@H]1[C@@H](c1cccs1)N2	n	n	122	n	n
Cc1ccc(C2=Nc3ccccc3SC(c3cccc([N+](=O)[O-])c3)C2)cc1 (stereo unspecified)	n	n	67	n	n
CCC1(c2ccc(F)cc2)NC(=O)N(CC(=O)N2CCN(S(=O)(=O)c3ccc(C)cc3)CC2)C1=O (stereo unspecified)	n	n	n	n	n
O=C1CCCCC/C1=N/Nc1ccc(OCc2ccccc2)cc1	n	94	n	n	n
O=C(Nc1ccc(NC(=O)c2cccs2)cc1)c1ccccc1	n	n	n	n	n
Cc1ccc(S(=O)(=O)N/N=C/c2cccc([N+](=O)[O-])c2)cc1	n	n	n	n	n
CCCn1c(SCC(=O)c2c[nH]c3ccccc23)nnc1-c1ccncc1	n	n	n	n	n
CC(C)(C)C(=O)Cn1c(=N)n(Cc2ccccc2)c2ccccc21	n	n	n	n	n
CCOC(=O)N1CCN(c2c(-c3ccc(C)cc3)c(=O)c2=O)CC1	n	n	n	n	n
COc1ccc(-c2cc(C)no2)cc1S(=O)(=O)NCC1CCN(Cc2cc(C)ccc2C)CC1	n	n	n	n	n
CCCCN(C(=N)N1CCCCC1)c1nc(C)c([N+](=O)[O-])c(=O)[nH]1	n	n	n	n	n
Cc1ccc(-c2nc3sc(C#N)c(N)n3c(=O)c2C#N)cc1	n	111	n	n	n
O=C1c2ccccc2NC(c2ccc(O)cc2)N1/N=C/c1ccc(O)cc1 (stereo unspecified)	n	n	70	n	n
CC(C)CCNC(=O)C1CCC(=O)N1CCc1ccccc1 (stereo unspecified)	n	n	n	n	n
CCN1CCN(CCCNc2ncnc3nc[nH]c23)CC1	n	n	n	-86.9	n
COc1ccc(-c2[nH]ncc2CN2CCCOc3c(cccc3OC)C2)c(OC)c1	n	n	n	n	n
O=C(OCN1C(=O)c2ccccc2C1=O)c1cccc(S(=O)(=O)N2CCOCC2)c1	n	n	n	n	n
CCC(C)NC(=O)C1CCN(S(=O)(=O)c2cc([N+](=O)[O-])ccc2Cl)CC1 (stereo unspecified)	n	n	n	n	n
SMILES	T cruzi repl	Calb FLC	HSF-1 act	HSF1 inh	HIF activator
CN(C)CCCN(C(=O)c1ccc(Cl)s1)c1nc2cc3c(cc2s1)OCO3	u	n	n	n	n
CCc1ccc(-c2nc(CN3CCC(C(=O)NCCN(CC)c4ccccc4)CC3)c(C)o2)cc1	n	u	n	n	n
Cc1cc(Oc2nc3ccccn3c(=O)c2/C=C(\C#N)C(=O)NC2CCS(=O)(=O)C2)ccc1Cl (stereo unspecified)	n	n	60	n	n
Cc1nn(-c2ccc(Cl)cc2)c(NC(=O)C(C)C)c(-c2ccccc2)c1=O	x	n	n	n	n
Nc1ccc(Cl)c(S(=O)(=O)Nc2ccc(Cl)cc2)c1	64.0	n	n	n	n
CC1(C)CC(=O)C2=C(C1)c1c(ccc3ccccc13)NC2c1ccco1 (stereo unspecified)	n	n	92.5	n	x
CC(=O)c1cc(C#N)c(NCc2ccccc2)nc1C	n	n	n	n	n
CCOC(=O)c1c(-n2cnnn2)sc2c1CCCC2	n	n	n	n	n
O=C(NCCCn1ccnc1)c1sc2cccc(F)c2c1Cl	64	n	n	n	n
Cc1ccc(-c2noc(CSc3ccccc3)n2)cc1	n	n	69	n	n
O=C(COc1ccccc1Cl)Nc1ccc(Cl)cn1	n	n	106	n	n
O=C(Nc1nccs1)c1ccc(-c2ccc(Cl)cc2)o1	n	n	57	n	n
O=C(Nc1nc2c(F)cc(F)cc2s1)C1CC1	58	n	n	n	n
O=C(NC(=S)Nc1nc(-c2cccc3ccccc23)cs1)c1cc2ccccc2o1	n	n	n	n	n
O=C(c1ccc(N2CCOCC2)c([N+](=O)[O-])c1)N1CCN(Cc2ccccc2)CC1	n	n	n	n	n
CC(C)CCNC(=O)c1ccc2c(SCC(=O)O)c3c(nc2c1)CCCC3	n	n	62	n	n
CCc1cccc2c(C(=O)CCl)c[nH]c12	n	x	n	n	n
CCCn1c(N2CCN(C(=O)Nc3ccc(Cl)cc3)CC2)nc2ccccc21	n	n	n	n	n
O=C(NC(=S)Nc1ccc(N2CCCCC2)cc1)c1ccc2c(c1)OCCO2	n	n	n	-61	n
CCC(C)(C)NC(=O)CN(C(=O)c1snc(C(N)=O)c1N)c1ccc2c(c1)OCCO2	n	n	n	n	n
c1ccc(-c2nc3ccccc3c3nncn23)cc1	n	n	n	-59.2	n
O=C(c1cc2ccccc2cc1O)N1CCN(c2ccccc2O)CC1	n	77	n	n	n
COc1ccc(CCN(Cc2cccs2)S(=O)(=O)c2ccc(-n3cnnn3)c(OC)c2)cc1OC	n	n	n	n	n
CCCn1c(C)cc(C(=O)COC(=O)c2ccc[nH]c2=O)c1C	n	n	n	-70	n
CCOc1cccc(C(=O)NC2CCCCC2)c1	n	n	n	n	n
SMILES	T cruzi repl	Calb FLC	HSF-1 act	HSF1 inh	HIF activator
CCCCC(=O)NC(c1ccc([N+](=O)[O-])cc1)c1c(O)ccc2ccccc12 (stereo unspecified)	n	n	n	n	n
CCN(CC)C(=O)C1CCCN(c2ccc([N+](=O)[O-])cc2/C=N/NC(=O)c2ccc([N+](=O)[O-])cc2)C1 (stereo unspecified)	n	n	n	-78	n
CCOC(=O)CC(/C(C)=N\O)c1ccccc1 (stereo unspecified)	n	99.1	n	n	n
CC(CCc1ccccc1)NC(=O)c1ccc(NC(=O)c2cccc(Br)c2)cc1 (stereo unspecified)	70	n	n	n	n
CCOc1ccc(-c2c(C(=O)N/N=C(\C)c3ccco3)nnn2-c2nonc2N)cc1	n	n	n	n	n
Cc1nn(C)c(Cl)c1CN1CCC(CO)(CC2CCCCO2)CC1 (stereo unspecified)	n	n	n	n	n
O=C(Nc1ccc2c(c1)CCC2)c1cnc(Cl)c(Cl)c1	n	n	58.2	n	n
Cc1cc(/C=N/NC(N)=S)c(C)n1-c1ccc(Br)cc1	n	n	n	n	n
